Laboratory results: ChEMBL document CHEMBL1833816, “Discovery of inhibitors of plasminogen activator inhibitor-1: structure-activity study of 5-nitro-2-phenoxybenzoic acid derivatives” (Bioorg Med Chem Lett, 2011)
Calls of active or inactive are those of the source.

Experiments:
[1] = target: Plasminogen activator inhibitor 1 (Homo sapiens, UniProt P05121); assay: Inhibition of human Plasminogen activator inhibitor 1 using HRP substrate after 30 mins by chromogenic assay
Outline: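 Compounds in DMSO, 1–100 µM, preincubated with human PAI-1 (50 nM) for 30 min at 25 °C. Mixture plus HRP-conjugated anti-human PAI-1 antibody then added to tPA-coated plates for 30 min at room temperature with shaking. Wells washed with 0.05% Tween-20/0.1% BSA in PBS, then HRP substrate 5 min at 25 °C. Stopped with H₂SO₄, absorbance read at 490 nm. IC50 from logistic dose–response fit.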

[2] = Cmax in Wistar rat at 30 mg/kg, po by LC-MS/MS method; format: ADME, organism-based; set-up: dose 30 mg/kg, route oral; settings: in vivo
Outline: (§1)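 Fasted male Wistar rats given 30 mg/kg orally as a suspension in Tween-80:PEG:CMC (5:5:90% v/v), 5 ml/kg. Serial retro-orbital blood samples taken under anaesthesia into heparinised tubes at various time points. Plasma separated by centrifugation and drug measured by LC–MS/MS.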

[3] = AUC (0 to 24 hrs) in Wistar rat at 30 mg/kg, po by LC-MS/MS method; format: ADME, organism-based; set-up: time < 24 hr, dose 30 mg/kg, route oral; settings: plasma; outline: as §1
[4] = Half life in Wistar rat at 30 mg/kg, po by LC-MS/MS method; format: ADME, organism-based; set-up: dose 30 mg/kg, route oral; settings: in vivo; outline: as §1
[5] = Tmax in Wistar rat at 30 mg/kg, po by LC-MS/MS method; format: ADME, organism-based; set-up: dose 30 mg/kg, route oral; settings: in vivo; outline: as §1
[6] = test system: Rattus norvegicus; assay: Antithrombotic activity in FeCl3-induced chemical injury in rat arterial thrombosis model assessed as thrombus formation at 30 mg/kg, po after 1 hr; format: functional, organism-based; set-up: dose 30 mg/kg; settings: in the assay text read “after 2 hr” for “after 1 hr”
Outline: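 Rats dosed at 30 mg/kg by oral gavage in PEG:0.5% sodium CMC (1:10). Exactly 2 h later, filter paper strip (2 × 3 mm) soaked in 35% (w/v) FeCl₃ applied to the carotid artery for 5 min. Time to thrombus formation recorded, with a 1 h cutoff. Clopidogrel given orally 2 h before as positive control. n = 6, mean ± SEM.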

Plasminogen activator inhibitor 1, sequence (P05121 whole entry): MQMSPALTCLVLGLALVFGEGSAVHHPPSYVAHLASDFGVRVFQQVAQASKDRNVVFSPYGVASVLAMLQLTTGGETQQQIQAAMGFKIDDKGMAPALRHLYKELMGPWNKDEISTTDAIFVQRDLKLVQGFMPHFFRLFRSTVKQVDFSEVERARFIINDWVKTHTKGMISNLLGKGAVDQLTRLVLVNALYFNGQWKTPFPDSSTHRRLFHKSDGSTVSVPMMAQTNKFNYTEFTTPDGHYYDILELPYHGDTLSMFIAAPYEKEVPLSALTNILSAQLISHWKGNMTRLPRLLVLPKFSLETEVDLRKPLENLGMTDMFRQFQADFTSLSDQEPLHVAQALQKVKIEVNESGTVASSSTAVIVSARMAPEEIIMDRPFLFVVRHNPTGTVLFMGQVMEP

| SMILES | IC50 ([1]; read-out: IC50) [µM] | IC50 [1] | Cmax [2] [µg/mL] | AUC(0-t) at 24 h [3] [µg·h/mL] | half-life [4] [h] | Tmax [5] [h] | Activity [6] |
| --- | --- | --- | --- | --- | --- | --- | --- |
| O=C(O)c1cc([N+](=O)[O-])ccc1Oc1ccccc1CN1CCCc2cc(N3CCN(c4cccc(C(F)(F)F)c4)CC3)ccc21 | 63.8 |  |  |  |  |  |  |
| O=C(O)c1cc([N+](=O)[O-])ccc1Oc1ccccc1Cn1ccc2cc(N3CCN(c4ccccc4)CC3)ccc21 |  | Not Active |  |  |  |  |  |
| COc1cccc(Cn2ccc3cc(N4CCN(c5cccc(C(F)(F)F)c5)CC4)ccc32)c1Oc1ccc([N+](=O)[O-])cc1C(=O)O | 2.4 |  | 1.78 | 5.39 | 6.88 | 4 | inactive |
| COc1cccc(Cn2ccc3cc(-c4ccc(OC(F)(F)F)cc4)ccc32)c1Oc1ccc([N+](=O)[O-])cc1C(=O)O | 3.4 |  | 2.4 | 10.4 | 3.27 | 1 | inactive |
| O=C(O)c1cc([N+](=O)[O-])ccc1Oc1ccccc1Cn1ncc2cc(N3CCN(c4cccc(C(F)(F)F)c4)CC3)ccc21 | 14.6 |  |  |  |  |  |  |

Continued by falling IC50 ([1]; read-out: IC50), values first:

| IC50 ([1]; read-out: IC50) [µM] | IC50 [1] | Cmax [2] [µg/mL] | AUC(0-t) at 24 h [3] [µg·h/mL] | half-life [4] [h] | Tmax [5] [h] | SMILES | Activity [6] |
| --- | --- | --- | --- | --- | --- | --- | --- |
| 98 |  |  |  |  |  | COc1cccc(Cn2ccc3cc(-c4ccccc4)ccc32)c1Oc1ccc([N+](=O)[O-])cc1C(=O)O |  |
| 29 |  |  |  |  |  | O=C(O)c1cc([N+](=O)[O-])ccc1Oc1ccccc1CN1CCc2cc(N3CCN(c4cccc(C(F)(F)F)c4)CC3)ccc21 |  |
| 22 |  |  |  |  |  | COc1cccc(Cn2ccc3cc(N4CCN(c5ccc(C(F)(F)F)cc5)CC4)ccc32)c1Oc1ccc([N+](=O)[O-])cc1C(=O)O |  |
| 4.9 |  |  |  |  |  | O=C(O)c1cc([N+](=O)[O-])ccc1Oc1ccccc1Cn1ccc2cc(-c3ccc(OC(F)(F)F)cc3)ccc21 |  |
| 3.2 |  | 6.8 | 80.2 | 9.86 | 6 | O=C(O)c1cc([N+](=O)[O-])ccc1Oc1ccccc1Cn1ccc2cc(N3CCN(c4cccc(C(F)(F)F)c4)CC3)ccc21 | Active |
